This is an account of results in ChEMBL document CHEMBL1144178, “Synthesis and biological evaluation of 2-(3',4',5'-trimethoxybenzoyl)-3-N,N-dimethylamino benzo[b]furan derivatives as inhibitors of tubulin polymerization” (Bioorg Med Chem, 2008).

A short description of assay [1]: Inhibition of bovine brain tubulin polymerization for 20 mins by turbidimetry. On the set-up: species or system Bos taurus. In a few lines: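 Purified bovine brain tubulin (10 μM) preincubated with varying compound concentrations in glutamate buffer at 30 °C, cooled to 0 °C, GTP added, then warmed to 30 °C in a recording spectrophotometer.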
Another assay concerns L1210. As to the kind of experiment: Antiproliferative activity against mouse L1210 cells after 2 days. It counts as functional, cell-based. Conditions: L1210, 48 h. An outline of the steps: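 Cells were seeded at 300,000–500,000 cells/mL and mixed 1:1 with compound dilutions. They were incubated at 37 °C for two days and counted with a Coulter counter. IC50 is the concentration that inhibits proliferation by 50%, given as mean ± SE from dose–response curves of at least three independent experiments.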

The species named for another assay is Bos taurus. The assay can be described thus: Displacement of [3H]colchicine from bovine brain tubulin at 1 uM. An outline of the steps:
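Purified bovine brain tubulin (1 μM) was incubated with 5 μM [3H]colchicine and 1 μM test compound. The read-out is percent inhibition of radiolabelled colchicine binding.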

For a further assay, the system named is FM3A. The assay can be described thus: Antiproliferative activity against mouse FM3A cells after 2 days. It counts as functional, cell-based. Conditions: 48 h.
For assay [2], the system named is K562. The assay can be described thus: Cell cycle arrest in human K-562 cells assessed as accumulation at G0/G1 phase at 68 nM after 24 hrs by flow cytometry. It counts as functional. A general note: A flow cytometer gives signals particle by particle.
The subject of assay [3] is K562. As to the kind of experiment: Cell cycle arrest in human K-562 cells assessed as accumulation at S phase at 68 nM after 24 hrs by flow cytometry. It counts as functional.
For assay [4], the system named is K562. The assay can be described thus: Cell cycle arrest in human K-562 cells assessed as accumulation at sub G0/G1 phase at 68 nM after 24 hrs by flow cytometry. The format is functional.
In assay [5] the test system is K562. As to the kind of experiment: Cell cycle arrest in human K-562 cells assessed as accumulation at G2/M phase at 68 nM after 24 hrs by flow cytometry. It counts as functional.
The test system of assay [6] is K562. The assay can be described thus: Cell cycle arrest in human K-562 cells assessed as accumulation at G2/M phase at 212 nM after 24 hrs by flow cytometry. The format is functional. In a few lines: (§1)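 K562 cells exposed 24 h to compound, then washed once in ice-cold PBS. Resuspended at 1 × 10⁶ per mL in hypotonic propidium iodide 50 μg/mL with 0.1% sodium citrate and 0.03% (v/v) nonidet P-40, 30 min. Fluorescence read by flow cytometry as a single-parameter histogram. Sub-G0-G1, G0-G1, S and G2-M fractions compared with untreated control.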

Assay [7] deals with K562. The assay can be described thus: Cell cycle arrest in human K-562 cells assessed as accumulation at sub G0/G1 phase at 212 nM after 24 hrs by flow cytometry. The format is functional. In a few lines:
as §1

Assay [8] deals with K562. The assay can be described thus: Cell cycle arrest in human K-562 cells assessed as accumulation at S phase at 212 nM after 24 hrs by flow cytometry. The format is functional. In a few lines:
as §1

Assay [9] relates to K562. As to the kind of experiment: Cell cycle arrest in human K-562 cells assessed as accumulation at G0/G1 phase at 212 nM after 24 hrs by flow cytometry. The format is functional. An outline of the steps:
as §1

Assay [10] concerns K562. The assay can be described thus: Cell cycle arrest in human K-562 cells assessed as accumulation at G2/M phase at 85 nM after 24 hrs by flow cytometry. It counts as functional.
In assay [11] the test system is K562. As to the kind of experiment: Cell cycle arrest in human K-562 cells assessed as accumulation at sub G0/G1 phase at 85 nM after 24 hrs by flow cytometry. It counts as functional.
The test system of assay [12] is K562. As to the kind of experiment: Cell cycle arrest in human K-562 cells assessed as accumulation at G0/G1 phase at 85 nM after 24 hrs by flow cytometry. It counts as functional.
The test system of assay [13] is K562. As to the kind of experiment: Cell cycle arrest in human K-562 cells assessed as accumulation at S phase at 85 nM after 24 hrs by flow cytometry. The format is functional.
The test system of assay [14] is K562. As to the kind of experiment: Cytotoxicity against human K-562 after 24 hrs. It counts as functional, cell-based. The conditions noted are these: K562, 24 h.
The test system of assay [15] is K562. As to the kind of experiment: Cell cycle arrest in human K-562 cells assessed as accumulation at G2/M phase at 400 nM after 24 hrs by flow cytometry. It counts as functional.
The test system of assay [16] is K562. As to the kind of experiment: Cell cycle arrest in human K-562 cells assessed as accumulation at sub G0/G1 phase at 400 nM after 24 hrs by flow cytometry. The format is functional.
The subject of assay [17] is K562. The assay can be described thus: Cell cycle arrest in human K-562 cells assessed as accumulation at G0/G1 phase at 400 nM after 24 hrs by flow cytometry. It counts as functional.
The test system of assay [18] is K562. As to the kind of experiment: Cell cycle arrest in human K-562 cells assessed as accumulation at S phase at 400 nM after 24 hrs by flow cytometry. The format is functional.
The test system of assay [19] is K562. As to the kind of experiment: Cell cycle arrest in human K-562 cells assessed as accumulation at G0/G1 phase at 115 nM after 24 hrs by flow cytometry. The format is functional. In a few lines:
as §1

The test system of assay [20] is K562. As to the kind of experiment: Cell cycle arrest in human K-562 cells assessed as accumulation at sub G0/G1 phase at 115 nM after 24 hrs by flow cytometry. The format is functional. An outline of the steps:
as §1

For assay [21], the system named is K562. The assay can be described thus: Cell cycle arrest in human K-562 cells assessed as accumulation at G2/M phase at 115 nM after 24 hrs by flow cytometry. It counts as functional. An outline of the steps:
as §1

Assay [22] has as its system K562. The assay can be described thus: Cell cycle arrest in human K-562 cells assessed as accumulation at S phase at 115 nM after 24 hrs by flow cytometry. It counts as functional. An outline of the steps: as §1
For assay [23], the system named is K562. The assay can be described thus: Cell cycle arrest in human K-562 cells assessed as accumulation at sub G0/G1 phase at 120 nM after 24 hrs by flow cytometry. It counts as functional.
Assay [24] concerns K562. As to the kind of experiment: Cell cycle arrest in human K-562 cells assessed as accumulation at S phase at 120 nM after 24 hrs by flow cytometry. The format is functional.
Assay [25] relates to K562. The assay can be described thus: Cell cycle arrest in human K-562 cells assessed as accumulation at G0/G1 phase at 120 nM after 24 hrs by flow cytometry. The format is functional.
The test system of assay [26] is K562. As to the kind of experiment: Cell cycle arrest in human K-562 cells assessed as accumulation at G2/M phase at 120 nM after 24 hrs by flow cytometry. The format is functional.
Assay [27] in a line: Antiproliferative activity against human Molt4/C8 cells after 3 days. The conditions noted are these: MOLT-4, 72 h.

What is called IC50 is the concentration at which inhibition is half-maximal. Higher therefore signals lower potency.

The structures appear in SMILES notation.

Turning to `COc1ccc2c(N)c(C(=O)c3cc(OC)c(OC)c(OC)c3)sc2c1`, the half-inhibitory concentration (IC50) in assay [1] worked out at 1.3 µM; with L1210, 0.039 µM; in the assay on FM3A, 0.046 µM. This compound also displayed an Activity in the assay filed under Bos taurus of 60%.
Turning to `COc1cc(C(=O)c2oc3ccccc3c2N(C)C)cc(OC)c1OC`, the figures for the 50% inhibitory concentration (IC50) in the assay with L1210 and in the assay with FM3A were greater than 10 µM and 8.8 µM, respectively.
Taken in the same sequence, the figures for `COc1cc(C(=O)c2oc3c(OC)cccc3c2N(C)C)cc(OC)c1OC` were 1.1 µM and 1.2 µM.
Consider `COc1ccc2c(N(C)C)c(C(=O)c3cc(OC)c(OC)c(OC)c3)oc2c1`, for which the IC50 in assay [1] was found to be 0.9 µM; with L1210, 0.065 µM; in the assay on FM3A it was 0.059 µM. Moreover, the Activity in the assay with K562 [2] was 38%; with K562 [3], 32%; in the assay listed under Bos taurus it was 76%; in the assay on K562 [4] it was 13%; with K562 [5], 30%.
Take `COc1ccc2c(NC(=O)CBr)c(C(=O)c3cc(OC)c(OC)c(OC)c3)oc2c1`: the IC50 stood at 2.3 µM in assay [1], 0.48 µM with L1210 and 0.56 µM with FM3A. Also, the Activity in the assay with K562 [6] was found to be 67%; with K562 [7] it was 15%; in the assay with K562 [8], 27%; with K562 [9], 6%.
Regarding `COc1cc(C(=O)c2oc3cccc(OC)c3c2N)cc(OC)c1OC`, the concentration for half-maximal inhibition (IC50) with L1210 worked out at 7.5 µM; in the assay with FM3A, 7.9 µM.
Taken in the same sequence, the figures for `COc1cc(C(=O)c2oc3c(OC)cccc3c2N)cc(OC)c1OC` were greater than 10 µM and greater than 10 µM.
For `COc1ccc2c(NC(C)=O)c(C(=O)c3cc(OC)c(OC)c(OC)c3)oc2c1`, the IC50 is 1.6 µM in assay [1], 0.094 µM in the assay on L1210, 0.1 µM with FM3A and 0.085 µM with K562 [14]. Also, the Activity with K562 [10] was 37%; in the assay on K562 [11] it was 12%; in the assay listed under Bos taurus, 51%; in the assay with K562 [12], 27%; in the assay on K562 [13], 36%.
`COc1ccc2oc(C(=O)c3cc(OC)c(OC)c(OC)c3)c(N)c2c1`: the IC50 with L1210 and in the assay with FM3A was greater than 10 µM each time.
On to `COc1ccc2c(NC(=O)CCl)c(C(=O)c3cc(OC)c(OC)c(OC)c3)oc2c1`, for which the IC50 was 2 µM in assay [1], 1.1 µM with L1210, 1.1 µM in the assay with FM3A and 0.4 µM with K562 [14]. Also, the Activity in the assay listed under Bos taurus stood at 47%; in the assay on K562 [15], 33%; in the assay with K562 [16], 13%; in the assay on K562 [17], 23%; in the assay on K562 [18], 44%.
In the case of `COc1ccc2c(NC(=O)CI)c(C(=O)c3cc(OC)c(OC)c(OC)c3)oc2c1`, the IC50 worked out at 1.8 µM in assay [1], 0.17 µM in the assay with L1210 and 0.26 µM with FM3A. The Activity came to 54% in the assay filed under Bos taurus; 23% in the assay on K562 [19]; 33% in the assay with K562 [20]; 21% in the assay on K562 [21]; 56% in the assay with K562 [22].
With `COc1ccc2c(N)c(C(=O)c3cc(OC)c(OC)c(OC)c3)oc2c1`, the half-maximal inhibitory concentration (IC50) in [1] turned out to be 1.1 µM; in the assay on L1210, 0.43 µM; in the assay with FM3A, 0.28 µM; in the assay with K562 [14] it was 0.12 µM. Besides, the Activity in the assay listed under Bos taurus came out at 73%; in the assay on K562 [23], 15%; with K562 [24] it was 45%; with K562 [25] it was 11%; in the assay with K562 [26], 44%.
In the case of `COc1cc(C(=O)c2oc3cccc(OC)c3c2N(C)C)cc(OC)c1OC`, the concentration for half-maximal inhibition (IC50) (in assay [27]; with L1210; with FM3A) was greater than 10 µM throughout.
`COc1ccc2c(N)c(C(=O)c3cc(OC)c(OC)c(OC)c3)n(C)c2c1` yielded an IC50 in assay [1] of 4.6 µM.
In the case of `COc1ccc2oc(C(=O)c3cc(OC)c(OC)c(OC)c3)c(N(C)C)c2c1`, the IC50 worked out at 1.4 µM in the assay with L1210 and 1.2 µM with FM3A.
With `COc1ccc2c(N)c(C(=O)c3cc(OC)c(OC)c(OC)c3)[nH]c2c1`, in assay [1], the IC50 was greater than 40 µM.
Consider `COc1cc(C(=O)c2oc3ccccc3c2N)cc(OC)c1OC`, for which the IC50 in the assay with L1210 and in the assay on FM3A was greater than 10 µM throughout.
